≈ marks a conversion by molar mass, not a printed value.
Experiments:
[1] = system: Escherichia coli; experiment: Antibacterial activity against ESBL-producing Escherichia coli ATCC 35218 strains 15 1 to 3 assessed as reduction in bacterial growth incubated for 18 to 20 hrs by CLSI based microdilution method; assay type: functional; conditions: time 18-20 hrs
Summary of the method: (§1)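 CLSI broth microdilution. Compounds in DMSO (levofloxacin and meropenem in water), serial twofold dilutions in broth, 64 to 0.008 μg/mL. […] Results reported as MIC ranges across strains.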

[2] = AUC (0 to infinity) in Sprague-Dawley rat at 4 mg/kg, iv measured upto 24 hrs by LC-MS/MS analysis; assay type: ADME, organism-based; parameters: time < 24 hrs, dose 4 mg/kg, route iv; conditions: in vivo
Summary of the method: (§2)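 Male Sprague-Dawley rats, n = 3 per group, single intravenous dose. For 4 mg/kg: 180–280 g rats, vehicle 5% DMSO + 5% EtOH + 40% PEG300 + 50% saline, blood from the retrobulbar vein at 0.05–24 h. For 5 and 20 mg/kg: 180–300 g rats, vehicle 5% DMSO + 5% solutol + 90% saline, sampled at 0.083–24 h. Plasma quantified by LC/MS/MS. Parameters from mean plasma concentration by noncompartmental analysis; values are mean ± standard deviation.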

[3] = Clearance in Sprague-Dawley rat at 4 mg/kg, iv measured upto 24 hrs by LC-MS/MS analysis; assay type: ADME, organism-based; conditions: in vivo; summary of the method: as §2
[4] = Metabolic stability in rat liver microsome assessed as metabolic bioavailability at 0.1 uM in presence of NADPH incubated upto 60 mins by LC-MS/MS analysis; assay type: ADME; conditions: liver microsomes
Summary of the method: (§3)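 Compound at 0.1 μM final, in 0.01% DMSO with 0.005% BSA. Incubated with rat or human liver microsomes at 0.33 mg/mL in 0.1 M Tris-HCl, pH 7.4, with 5 mM MgCl₂ and 1 mM NADPH, at 37 °C. Samples at 0, 7, 17, 30 and 60 min quenched with cold methanol and analysed by LC-MS/MS. Half-life, Cl_int and MF% derived as previously described.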

[5] = Metabolic stability in human liver microsome assessed as intrinsic clearance at 0.1 uM in presence of NADPH incubated upto 60 mins by LC-MS/MS analysis; assay type: ADME; conditions: microsomes, 1 h; summary of the method: as §3
[6] = system: Staphylococcus epidermidis; experiment: Antibacterial activity against methicillin-sensitive Staphylococcus epidermidis strains 15 1 to 4 assessed as reduction in bacterial growth incubated for 18 to 20 hrs by CLSI based microdilution method; assay type: functional; conditions: time 18-20 hrs
Summary of the method: (§4)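 Broth microdilution per CLSI. Compounds dissolved in DMSO (levofloxacin and meropenem in water) as 64 μg/mL stock, then serial twofold dilutions in broth giving 64 to 0.008 μg/mL. […] Clinical isolates tested as several strains per group; racemic GP-1 served as positive control; values given as MIC ranges.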

[7] = system: Pseudomonas aeruginosa; experiment: Antibacterial activity against IMP4-producing multidrug resistant Pseudomonas aeruginosa assessed as reduction in bacterial growth incubated for 18 to 20 hrs by CLSI based microdilution method; assay type: functional; conditions: time 18-20 hrs; summary of the method: as §4
[8] = system: Klebsiella pneumoniae; experiment: Antibacterial activity agains wild type Klebsiella pneumoniae ATCC BAA-2470 assessed as reduction in bacterial growth incubated for 18 to 20 hrs by CLSI based microdilution method; assay type: functional; conditions: time 18-20 hrs; summary of the method: as §4
[9] = biological target: T1, hERG (KCNH2) potassium channel (Homo sapiens, UniProt Q12809); experiment: Inhibition of hERG potassium channel assessed as maximum inhibition rate at 40 uM at -80 mV holding potential incubated for 120 seconds by whole cell-automated voltage clamp analysis assay relative to control; assay type: toxicity; conditions: time 120 sec
T1 sequence (Q12809 whole entry): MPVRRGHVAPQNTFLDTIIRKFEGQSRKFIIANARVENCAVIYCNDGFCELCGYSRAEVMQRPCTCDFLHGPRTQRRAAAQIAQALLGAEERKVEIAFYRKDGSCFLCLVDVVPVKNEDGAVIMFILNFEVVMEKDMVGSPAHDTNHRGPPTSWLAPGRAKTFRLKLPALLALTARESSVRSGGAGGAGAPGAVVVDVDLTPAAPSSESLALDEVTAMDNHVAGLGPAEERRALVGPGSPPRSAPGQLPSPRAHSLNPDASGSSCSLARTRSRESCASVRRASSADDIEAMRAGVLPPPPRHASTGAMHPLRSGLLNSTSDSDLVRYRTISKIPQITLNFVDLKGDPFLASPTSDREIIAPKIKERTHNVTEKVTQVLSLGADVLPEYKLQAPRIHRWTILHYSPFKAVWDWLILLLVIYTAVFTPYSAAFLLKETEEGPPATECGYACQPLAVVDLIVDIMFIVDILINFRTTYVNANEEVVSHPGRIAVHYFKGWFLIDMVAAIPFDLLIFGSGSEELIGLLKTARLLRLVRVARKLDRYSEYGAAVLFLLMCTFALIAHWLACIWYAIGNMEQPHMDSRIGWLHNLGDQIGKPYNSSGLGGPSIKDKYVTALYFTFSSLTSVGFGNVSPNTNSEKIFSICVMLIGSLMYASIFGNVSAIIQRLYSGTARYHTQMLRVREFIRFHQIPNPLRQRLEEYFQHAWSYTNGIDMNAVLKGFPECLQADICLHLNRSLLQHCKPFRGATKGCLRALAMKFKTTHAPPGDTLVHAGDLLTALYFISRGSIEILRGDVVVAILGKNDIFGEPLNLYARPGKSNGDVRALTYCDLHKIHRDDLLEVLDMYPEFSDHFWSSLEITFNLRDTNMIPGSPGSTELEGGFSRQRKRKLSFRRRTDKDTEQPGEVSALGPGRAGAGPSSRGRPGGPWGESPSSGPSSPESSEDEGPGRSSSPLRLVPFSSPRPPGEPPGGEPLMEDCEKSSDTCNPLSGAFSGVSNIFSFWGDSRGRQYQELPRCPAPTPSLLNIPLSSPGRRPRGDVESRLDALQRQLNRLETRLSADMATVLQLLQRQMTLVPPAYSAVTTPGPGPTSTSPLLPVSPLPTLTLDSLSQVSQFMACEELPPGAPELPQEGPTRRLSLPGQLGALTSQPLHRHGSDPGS
Summary of the method: (§5)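 Automated whole-cell patch clamp, holding potential −80 mV. Voltage protocol applied every 20 s. Baseline set with external solution containing 0.1% DMSO and stabilised 3 min. Compound applied until steady state, at least 3 min, then washout. Maximum tested concentration 40 μM, or 3 μM for cisapride as positive control.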

[10] = system: Escherichia coli; experiment: Antibacterial activity against ESBL-producing multidrug resistant Escherichia coli assessed as reduction in bacterial growth incubated for 18 to 20 hrs by CLSI based microdilution method; assay type: functional; conditions: time 18-20 hrs; summary of the method: as §4
[11] = MRT in Sprague-Dawley rat at 4 mg/kg, iv measured upto 24 hrs by LC-MS/MS analysis; assay type: ADME, organism-based; conditions: in vivo; summary of the method: as §2
[12] = Metabolic stability in rat liver microsome assessed as elimination half life at 0.1 uM in presence of NADPH incubated upto 60 mins by LC-MS/MS analysis; assay type: ADME; conditions: liver microsomes, read-out: beta t1/2; summary of the method: as §3
[13] = Cytotoxicity against human HEK293 cells assessed as cell viability measured for 48 hrs by CCK-8 assay; assay type: toxicity, cell-based
Summary of the method: (§6)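 Cells seeded at 1 × 10⁴ per well and grown for 48 h. Then exposed to test articles at 1–200 μM for another 48 h (n = 6). Viability by CCK-8 added for 2 h, absorbance read at 450 nm. CC50 calculated and reported as the mean.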

[14] = system: Staphylococcus aureus; experiment: Antibacterial activity against methicillin-sensitive Staphylococcus aureus strains 15 1 to 4 assessed as reduction in bacterial growth incubated for 18 to 20 hrs by CLSI based microdilution method; assay type: functional; conditions: time 18-20 hrs; summary of the method: as §4
[15] = Metabolic stability in human liver microsome assessed as metabolic bioavailability at 0.1 uM in presence of NADPH incubated upto 60 mins by LC-MS/MS analysis; assay type: ADME; conditions: liver microsomes; summary of the method: as §3
[16] = system: Pseudomonas aeruginosa; experiment: Antibacterial activity against wild type Pseudomonas aeruginosa ATCC 27853 assessed as reduction in bacterial growth incubated for 18 to 20 hrs by CLSI based microdilution method; assay type: functional; conditions: time 18-20 hrs; summary of the method: as §1
[17] = Volume of distribution at the steady state in Sprague-Dawley rat at 4 mg/kg, iv measured upto 24 hrs by LC-MS/MS analysis; assay type: ADME, organism-based; conditions: in vivo, read-out: Vdss; summary of the method: as §2
[18] = system: Klebsiella pneumoniae; experiment: Antibacterial activity agains wild type Klebsiella pneumoniae ATCC BAA-1705 assessed as reduction in bacterial growth incubated for 18 to 20 hrs by CLSI based microdilution method; assay type: functional; conditions: time 18-20 hrs; summary of the method: as §1
[19] = system: Klebsiella pneumoniae; experiment: Antibacterial activity against KPC2-producing multidrug resistant Klebsiella pneumoniae assessed as reduction in bacterial growth incubated for 18 to 20 hrs by CLSI based microdilution method; assay type: functional; conditions: time 18-20 hrs; summary of the method: as §4
[20] = system: Escherichia coli; experiment: Antibacterial activity against multidrug resistant wild type Escherichia coli ATCC BAA-2340 assessed as reduction in bacterial growth incubated for 18 to 20 hrs by CLSI based microdilution method; assay type: functional; conditions: time 18-20 hrs; summary of the method: as §4
[21] = system: Acinetobacter baumannii; experiment: Antibacterial activity against wild type Acinetobacter baumannii NCTC 13304 assessed as reduction in bacterial growth incubated for 18 to 20 hrs by CLSI based microdilution method; assay type: functional; conditions: time 18-20 hrs; summary of the method: as §4
[22] = system: Acinetobacter baumannii; experiment: Antibacterial activity agains OXA23-producing multidrug resistant Acinetobacter baumannii assessed as reduction in bacterial growth incubated for 18 to 20 hrs by CLSI based microdilution method; assay type: functional; conditions: time 18-20 hrs; summary of the method: as §4
[23] = biological target: Voltage-gated inwardly rectifying potassium channel KCNH2 (Homo sapiens, UniProt Q12809); experiment: Inhibition of hERG potassium channel assessed as […] at -80 mV holding potential incubated for 120 seconds by whole cell-automated voltage clamp analysis assay; assay type: toxicity; summary of the method: as §5
Voltage-gated inwardly rectifying potassium channel KCNH2, sequence (Q12809 whole entry): as above

[24] = Metabolic stability in rat liver microsome assessed as intrinsic clearance at 0.1 uM in presence of NADPH incubated upto 60 mins by LC-MS/MS analysis; assay type: ADME; conditions: microsomes, 1 h; summary of the method: as §3
[25] = Metabolic stability in human liver microsome assessed as elimination half life at 0.1 uM in presence of NADPH incubated upto 60 mins by LC-MS/MS analysis; assay type: ADME; conditions: liver microsomes, read-out: beta t1/2; summary of the method: as §3
[26] = Elimination half life in Sprague-Dawley rat at 4 mg/kg, iv measured upto 24 hrs by LC-MS/MS analysis; assay type: ADME, organism-based; conditions: in vivo, read-out: beta t1/2 (converted); summary of the method: as §2
[27] = system: Escherichia coli; experiment: Antibacterial activity against multidrug resistant wild type Escherichia coli NCTC 13353 assessed as reduction in bacterial growth incubated for 18 to 20 hrs by CLSI based microdilution method; assay type: functional; conditions: time 18-20 hrs; summary of the method: as §4
[28] = Cytotoxicity against human L02 cells assessed as cell viability measured for 48 hrs by CCK-8 assay; assay type: toxicity, cell-based; summary of the method: as §6
[29] = system: Escherichia coli; experiment: Antibacterial activity against Escherichia coli ATCC 35218 strains 15 1 to 3 assessed as reduction in bacterial growth incubated for 18 to 20 hrs by CLSI based microdilution method; assay type: functional; conditions: time 18-20 hrs; summary of the method: as §1
[30] = system: Pseudomonas aeruginosa; experiment: Antibacterial activity against multidrug resistant Pseudomonas aeruginosa strains 15 1 to 3 assessed as reduction in bacterial growth incubated for 18 to 20 hrs by CLSI based microdilution method; assay type: functional; conditions: time 18-20 hrs; summary of the method: as §4
[31] = Drug metabolism in Spargue-Dawley rat liver microsomes assessed as formation of M5 metabolite incubated upto 60 mins by UHPLC-MS/MS analysis; assay type: ADME, Microsome; conditions: 1 h
Summary of the method: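 Male SD rat liver microsomes at 1 mg protein/mL with 2 mM NADP and 5 mM MgCl₂ in 100 mM potassium phosphate, pH 7.4. Compound preincubated 5 min at 37 °C. Samples at 0, 30 and 60 min quenched with cold acetonitrile containing 0.1% formic acid, then analysed by UHPLC-MS/MS. Relative peak areas from extracted ion chromatograms at 60 min.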

[32] = biological target: T1, hERG (KCNH2) potassium channel; experiment: Inhibition of hERG potassium channel assessed as maximum inhibition rate at 3 uM at -80 mV holding potential incubated for 120 seconds by whole cell-automated voltage clamp analysis assay relative to control; assay type: toxicity; conditions: time 120 sec; summary of the method: as §5

**Q.** For `CCC(CN)=C1CN(c2nc(Oc3cnc(C)nc3)nc3[nH]c4c(NC)cc(F)cc4c23)C1`, which MIC [1] is on record?
**A.** < 8 ng/mL

**Q.** What about the AUC(0-inf) [2] of the same compound?
**A.** 776 ng·h/mL

**Q.** And the clearance [3]?
**A.** 86.7 mL/min/kg

**Q.** And the Fh at 1 h, 0.1 µM [4]?
**A.** 37.4%

**Q.** And the CLH [5]?
**A.** 14.3 mL/min/g

**Q.** And the MIC [6]?
**A.** < 8 ng/mL

**Q.** What about the MIC [7] of the same compound?
**A.** 2 µg/mL (≈ 4.46 µM)

**Q.** And the MIC [8]?
**A.** 1 µg/mL (≈ 2.23 µM)

**Q.** What about the inhibition at 2 min, 40 µM [9] of the same compound?
**A.** 41.1%

**Q.** What about the MIC [10] of the same compound?
**A.** 0.25 µg/mL (≈ 0.557 µM)

**Q.** And the MRT [11]?
**A.** 2.8 h

**Q.** And the half-life at 0.1 µM [12]?
**A.** 28.3 min

**Q.** What about the CC50 at 48 h [13] of the same compound?
**A.** 17 µM

**Q.** And the MIC [14]?
**A.** < 8 ng/mL

**Q.** What about the Fh at 1 h, 0.1 µM [15] of the same compound?
**A.** 57.8%

**Q.** And the MIC [16]?
**A.** 1 µg/mL (≈ 2.23 µM)

**Q.** And the Vd [17]?
**A.** 14.7 L/kg

**Q.** And the MIC [18]?
**A.** 2 µg/mL (≈ 4.46 µM)

**Q.** What about the MIC [19] of the same compound?
**A.** 1 µg/mL (≈ 2.23 µM)

**Q.** What about the MIC [20] of the same compound?
**A.** 0.25 µg/mL (≈ 0.557 µM)

**Q.** And the MIC [21]?
**A.** 0.125 µg/mL (≈ 0.279 µM)

**Q.** And the MIC [22]?
**A.** 0.125 µg/mL (≈ 0.279 µM)

**Q.** What about the IC50 [23] of the same compound?
**A.** > 40 µM

**Q.** What about the CLH [24] of the same compound?
**A.** 74.3 mL/min/g

**Q.** What about the half-life at 0.1 µM [25] of the same compound?
**A.** 147 min

**Q.** And the half-life [26]?
**A.** 222 min

**Q.** And the MIC [27]?
**A.** 0.125 µg/mL (≈ 0.279 µM)

**Q.** What about the CC50 at 48 h [28] of the same compound?
**A.** 9.74 µM

**Q.** What about the MIC [29] of the same compound?
**A.** < 8 ng/mL

**Q.** What about the MIC [30] of the same compound?
**A.** 0.5 µg/mL (≈ 1.11 µM)

**Q.** And the Activity [31]?
**A.** 72.85%

**Q.** For `COc1cc(N)c(Cl)cc1C(=O)NC1CCN(CCCOc2ccc(F)cc2)CC1OC` (configuration not stated) [CISAPRIDE MONOHYDRATE], which inhibition at 2 min, 3 µM [32] is on record?
**A.** 97.7%

— ChEMBL document CHEMBL5096186, “Design, Synthesis, and Biological Evaluation of Novel Pyrimido[4,5-b]indole Derivatives Against Gram-Negative Multidrug-Resistant Pathogens” (J Med Chem, 2021)
